# According to ChEMBL document CHEMBL1914358, “Virtual screening targeting the urokinase receptor, biochemical and cell-based studies, synthesis, pharmacokinetic characterization, and effect on breast tumor metastasis” (J Med Chem, 2011):
# Active and inactive are the calls of the source. No cut-off for these calls is given here.
# How the values were obtained:
# [1] = (§1) Inhibition of human MAPK phosphorylation in MDA-MB-231 cells at 100 uM after 30 mins by Western blot analysis; type: cell-based; conditions: MDA-MB-231, 0.5 h
# Procedure, shortened: (§2)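 MDA-MB-231 cells were exposed to 100 μM compound or 1% DMSO for 30 min and lysed in RIPA buffer with protease and phosphatase inhibitors. Equal protein was run on 4-12% gels under non-reducing conditions and transferred to nitrocellulose. Detection used HRP secondary antibody and chemiluminescence.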
# Nucleic Acid [2] = experiment: Displacement of ethidium bromide from salmon sperm DNA at 1 uM by fluorescence assay; type: nucleic-acid assay; conditions: Salmonidae
# Procedure, shortened: (§3)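 Fluorescent intercalator displacement: loss of fluorescence from ethidium bromide bound to salmon sperm DNA, excitation 530 nm, at the stated compound concentration.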
# [3] = tested on: hERG potassium channel KCNH2 (Homo sapiens); experiment: Inhibition of human ERG channel at 25 uM =
# [4] = tested on: hERG potassium channel KCNH2 (Homo sapiens); experiment: Inhibition of human ERG potassium channel (hERG) at 10 uM by fluorescence polarization assay
# [5] = tested on: hERG potassium channel KCNH2 (Homo sapiens); experiment: Inhibition of human ERG potassium channel (hERG) at 1 uM by fluorescence polarization assay
# Nucleic Acid [6] = experiment: Displacement of ethidium bromide from salmon sperm DNA at 25 uM by fluorescence assay; type: nucleic-acid assay; conditions: Salmonidae; procedure, shortened: as §3
# Cytochrome P450 2C9 = Cytochrome P450 2C9 (Homo sapiens, UniProt P11712); experiment: Inhibition of CYP2C9 at 1 uM by fluorsecence-based assay; type: ADME
# Procedure, shortened: (§4)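 Fluorescence-based CYP2C9 assay measuring inhibition of fluorescent substrate metabolism at the stated concentration. Sulphaphenazole at 5 μM served as positive control.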
# [7] = molecular target: Urokinase plasminogen activator surface receptor (Homo sapiens, UniProt Q03405); experiment: Displacement of […] peptide from human uPAR expressed in drosophila S2 cells by fluorescence polarization assay
# Procedure, shortened: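 Soluble human uPAR (residues 1-283), from stably transfected Drosophila S2 cells, was used at 500 nM with 100 nM AE147-FAM. Inhibitor range 0.78-100 μM in 0.01% Triton X-100/PBS, final 2% DMSO, triplicate. Polarization was read immediately at room temperature (ex 485/em 530 nm).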
# CYP2C9 [8] = molecular target: T1, CYP2C9 (Homo sapiens, UniProt P11712); experiment: Inhibition of CYP2C9 at 25 uM by fluorsecence-based assay; type: ADME; procedure, shortened: as §4
# Nucleic Acid [9] = experiment: Displacement of ethidium bromide from salmon sperm DNA at 10 uM by fluorescence assay; type: nucleic-acid assay; conditions: Salmonidae; procedure, shortened: as §3
# [10] = molecular target: Proto-oncogene tyrosine-protein kinase Src (Homo sapiens) (UniProt P12931); experiment: Inhibition of human SRC phosphorylation in MDA-MB-231 cells at 100 uM after 30 mins by Western blot analysis; type: cell-based; procedure, shortened: as §2
# [11] = molecular target: Focal adhesion kinase 1 (Homo sapiens) (UniProt Q05397); experiment: Inhibition of human FAK phosphorylation in MDA-MB-231 cells at 100 uM after 30 mins by Western blot analysis; type: cell-based; procedure, shortened: as §2
# MDA-MB-231 [12] = experiment: as §1; type: cell-based; procedure, shortened: as §2
# [13] = Half life in mouse at 100 mg/kg, po administered as single dose by HPLC-MS/MS analysis; type: ADME, organism-based; set-up: dose 100 mg/kg, route oral; conditions: in vivo
# MDA-MB-231 [14] = experiment: Antimetastatic activity in human MDA-MB-231 cells assessed as inhibition of cell migration after 3 hrs by transwell assay; type: functional, cell-based; conditions: MDA-MB-231, 3 h
# Procedure, shortened: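 Serum-starved (4 h) subconfluent cells, 5 × 10^4 in 0.1% FBS DMEM with compound or 1.0% DMSO, were placed in upper chambers of inserts with fibronectin-coated undersides (30 μg/ml). After 3 h at 37°C, 5% CO2, cells on the underside were methanol-fixed, hematoxylin-stained and counted in ten fields (×200). Triplicate; mean ± SE.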
# MDA-MB-231 [15] = experiment: Antimetastatic activity in human MDA-MB-231 cells assessed as inhibition of cell invasion after 3 hrs by transwell assay; type: functional, cell-based; conditions: MDA-MB-231, 3 h
# [16] = tested on: hERG potassium channel KCNH2 (Homo sapiens); experiment: Inhibition of human ERG potassium channel (hERG) at 25 uM by fluorescence polarization assay
# MDA-MB-231 [17] = experiment: Antimetastatic activity in human MDA-MB-231 cells assessed as inhibition of cell adhesion after 90 mins by crystal violet staining; type: functional, cell-based; conditions: MDA-MB-231, 1.5 h
# Procedure, shortened: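 Wells were coated with 15 μg/ml fibronectin for 1 h at room temperature, then blocked with 3% heat-denatured BSA for 1 h at 37°C. Subconfluent cells were trypsinized, quenched with soybean trypsin inhibitor and washed in serum-free medium. 2 × 10^4 cells per well with compound, quadruplicate, 90 min at 37°C. Adherent cells were read by crystal violet at 570 nm; mean ± SE.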
# MDA-MB-231 [18] = experiment: Antiproliferative activity against human MDA-MB-231 cells assessed as decrease in cell viability after 3 days by MTT assay; type: functional, cell-based; conditions: MDA-MB-231, 72 h
# Procedure, shortened: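 Cells were grown at 37°C in 10% FBS-DMEM with serially diluted compound, made from 5 mM DMSO stock diluted 1:50 in medium, for 3 days. Viability was read by MTT absorbance at 570 and 630 nm.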
# TMB-231 = experiment: Antitumor activity against human […] cells xenografted in NOD/SCID mouse assessed as reduction in lung metastatic lesions at 150 mg/kg, po qd administered 18 days post-implantation measured after 68 days; type: functional, organism-based; set-up: dose 150 mg/kg
# Procedure, shortened: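 Female NOD/SCID mice with mammary fat pad TMD-231 tumours received daily oral gavage at 150 mg/kg or vehicle from day 18 (n = 11). At study end lungs were removed and H&E stained. Metastasis number and size were assessed in 2-5 fields per sample and scored 1+ to 4+ relative to the highest sample by a blinded pathologist.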
# MDA-MB-231 [19] = experiment: Induction of apoptosis in human MDA-MB-231 cells at 50 uM after 24 hrs by annexin V-FITC and propidium iodide staining relative to control; type: functional
# Procedure, shortened: (§5)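 MDA-MB-231 grown in DMEM/10% FBS with penicillin/streptomycin, 37 °C, 5% CO2, to 80–90% confluence; exposed to compound or 1% DMSO control for 24 h. Cells detached, washed in cold PBS, 1×10^5 cells in binding buffer stained with annexin V-FITC and propidium iodide 15 min at 25 °C in the dark, analysed by flow cytometry; apoptotic = annexin V+/PI−, necrotic = annexin V+/PI+.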
# [20] = Tmax in mouse at 100 mg/kg, po administered as single dose by HPLC-MS/MS analysis; type: ADME, organism-based; set-up: dose 100 mg/kg, route oral; conditions: in vivo
# [21] = Cmax in mouse at 100 mg/kg, po administered as single dose after 5 hrs by HPLC-MS/MS analysis; type: ADME, organism-based; set-up: dose 100 mg/kg, route oral; conditions: in vivo
# [22] = molecular target: T2, Matrix metalloproteinase-9 (Homo sapiens, UniProt P14780); experiment: Inhibition of human MMP-9 activity in human MDA-MB-231 cells assessed as ECM degradation at 50 uM after 24 hrs by gelatin zymography assay; type: cell-based
# Procedure, shortened: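 Cells were treated with compound in serum-free medium for 24 h, and conditioned medium was concentrated and protein-normalized. Samples were run on 10% SDS gels containing 1 mg/ml gelatin. Clear bands were quantified after Coomassie staining.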
# [23] = AUC (0 to infinity) in mouse at 50 mg/kg, po administered as single dose by HPLC-MS/MS analysis; conditions: plasma
# [24] = Apparent oral clearance in mouse at 50 mg/kg administered as single dose by HPLC-MS/MS analysis; conditions: in vivo
# HUVEC = experiment: Antiangiogenic activity in human HUVEC cells assessed as inhibition of tube formation by matrigel-based tube formation assay
# [25] = Toxicity in po dosed NOD/SCID mouse xenografted human […] cells; type: organism-based; conditions: in vivo
# MDA-MB-231 [26] = experiment: Induction of necrosis in human MDA-MB-231 cells at 50 uM after 24 hrs by annexin V-FITC and propidium iodide staining relative to control; type: functional; procedure, shortened: as §5
# [27] = molecular target: T2, Matrix metalloproteinase-9; experiment: Inhibition of human MMP-9 activity in human MDA-MB-231 cells assessed as ECM degradation after 24 hrs by gelatin zymography assay; type: cell-based
# [28] = Antitumor activity against human […] cells xenografted in NOD/SCID mouse assessed as decrease in tumor volume at 150 mg/kg, po qd administered 18 days post-implantation measured after 68 days; type: functional; set-up: scale not given: the % may be the effect or the level left
# Procedure, shortened: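 Female NOD/SCID mice bearing mammary fat pad TMD-231 tumours were randomized and dosed from day 18 post-implantation by daily oral gavage at 150 mg/kg or vehicle (n = 11). Caliper measurements were taken over 68 days; volume = (shorter² × longer)/2.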
# MDA-MB-231 [29] = experiment: Induction of apoptosis in human MDA-MB-231 cells assessed as apoptotic cells at 50 uM after 24 hrs by annexin V-FITC and propidium iodide staining (reference value: 4%); type: functional; procedure, shortened: as §5
# CYP2C9 [30] = molecular target: T1, CYP2C9; experiment: Inhibition of CYP2C9 at 5 uM by fluorsecence-based assay
# Urokinase plasminogen activator surface receptor, sequence (Q03405 whole entry, the tested form may be a part): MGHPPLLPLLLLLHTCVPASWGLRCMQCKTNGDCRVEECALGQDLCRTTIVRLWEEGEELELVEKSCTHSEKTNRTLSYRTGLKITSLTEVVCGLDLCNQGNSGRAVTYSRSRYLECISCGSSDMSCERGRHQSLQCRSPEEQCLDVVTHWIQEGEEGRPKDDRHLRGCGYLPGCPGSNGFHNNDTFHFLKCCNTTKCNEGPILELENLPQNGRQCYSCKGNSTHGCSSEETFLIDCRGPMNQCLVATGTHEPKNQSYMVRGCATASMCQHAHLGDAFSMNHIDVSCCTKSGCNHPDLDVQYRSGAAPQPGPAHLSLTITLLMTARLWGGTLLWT
# T2 sequence (P14780 whole entry): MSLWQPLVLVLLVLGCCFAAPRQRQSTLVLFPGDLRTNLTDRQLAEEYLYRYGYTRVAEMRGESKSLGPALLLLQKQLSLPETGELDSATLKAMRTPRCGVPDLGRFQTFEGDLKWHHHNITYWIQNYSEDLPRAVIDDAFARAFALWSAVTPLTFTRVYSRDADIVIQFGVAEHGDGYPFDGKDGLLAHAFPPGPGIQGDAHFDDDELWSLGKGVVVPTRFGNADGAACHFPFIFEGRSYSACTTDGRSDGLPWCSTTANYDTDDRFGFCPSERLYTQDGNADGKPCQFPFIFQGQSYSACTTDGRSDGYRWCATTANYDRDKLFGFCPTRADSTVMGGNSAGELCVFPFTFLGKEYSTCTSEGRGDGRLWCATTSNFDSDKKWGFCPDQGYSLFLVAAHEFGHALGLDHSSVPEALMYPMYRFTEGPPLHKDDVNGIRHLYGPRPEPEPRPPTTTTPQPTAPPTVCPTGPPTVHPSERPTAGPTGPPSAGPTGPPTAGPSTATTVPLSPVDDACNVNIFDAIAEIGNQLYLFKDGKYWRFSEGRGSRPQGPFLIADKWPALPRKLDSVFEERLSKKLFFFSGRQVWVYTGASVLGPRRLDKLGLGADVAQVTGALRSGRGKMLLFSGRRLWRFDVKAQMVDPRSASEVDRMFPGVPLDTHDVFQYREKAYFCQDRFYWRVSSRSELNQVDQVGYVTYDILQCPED
# T1 sequence (P11712 whole entry): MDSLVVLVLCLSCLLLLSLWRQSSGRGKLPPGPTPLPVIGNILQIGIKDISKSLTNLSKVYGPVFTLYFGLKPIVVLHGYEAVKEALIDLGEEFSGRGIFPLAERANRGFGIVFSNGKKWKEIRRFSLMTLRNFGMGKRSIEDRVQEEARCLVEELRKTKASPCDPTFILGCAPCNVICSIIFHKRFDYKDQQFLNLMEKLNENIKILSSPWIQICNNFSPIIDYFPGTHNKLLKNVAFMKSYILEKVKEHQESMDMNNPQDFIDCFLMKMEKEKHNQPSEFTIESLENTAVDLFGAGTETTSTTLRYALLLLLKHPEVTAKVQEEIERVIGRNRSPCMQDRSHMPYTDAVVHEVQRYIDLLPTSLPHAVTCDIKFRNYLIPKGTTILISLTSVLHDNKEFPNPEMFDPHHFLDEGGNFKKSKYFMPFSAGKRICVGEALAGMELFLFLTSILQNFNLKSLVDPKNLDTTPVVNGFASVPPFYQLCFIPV
# Cytochrome P450 2C9, sequence (P11712 whole entry): as above
# Focal adhesion kinase 1 (Homo sapiens), sequence (Q05397 2-1052 limits assumed): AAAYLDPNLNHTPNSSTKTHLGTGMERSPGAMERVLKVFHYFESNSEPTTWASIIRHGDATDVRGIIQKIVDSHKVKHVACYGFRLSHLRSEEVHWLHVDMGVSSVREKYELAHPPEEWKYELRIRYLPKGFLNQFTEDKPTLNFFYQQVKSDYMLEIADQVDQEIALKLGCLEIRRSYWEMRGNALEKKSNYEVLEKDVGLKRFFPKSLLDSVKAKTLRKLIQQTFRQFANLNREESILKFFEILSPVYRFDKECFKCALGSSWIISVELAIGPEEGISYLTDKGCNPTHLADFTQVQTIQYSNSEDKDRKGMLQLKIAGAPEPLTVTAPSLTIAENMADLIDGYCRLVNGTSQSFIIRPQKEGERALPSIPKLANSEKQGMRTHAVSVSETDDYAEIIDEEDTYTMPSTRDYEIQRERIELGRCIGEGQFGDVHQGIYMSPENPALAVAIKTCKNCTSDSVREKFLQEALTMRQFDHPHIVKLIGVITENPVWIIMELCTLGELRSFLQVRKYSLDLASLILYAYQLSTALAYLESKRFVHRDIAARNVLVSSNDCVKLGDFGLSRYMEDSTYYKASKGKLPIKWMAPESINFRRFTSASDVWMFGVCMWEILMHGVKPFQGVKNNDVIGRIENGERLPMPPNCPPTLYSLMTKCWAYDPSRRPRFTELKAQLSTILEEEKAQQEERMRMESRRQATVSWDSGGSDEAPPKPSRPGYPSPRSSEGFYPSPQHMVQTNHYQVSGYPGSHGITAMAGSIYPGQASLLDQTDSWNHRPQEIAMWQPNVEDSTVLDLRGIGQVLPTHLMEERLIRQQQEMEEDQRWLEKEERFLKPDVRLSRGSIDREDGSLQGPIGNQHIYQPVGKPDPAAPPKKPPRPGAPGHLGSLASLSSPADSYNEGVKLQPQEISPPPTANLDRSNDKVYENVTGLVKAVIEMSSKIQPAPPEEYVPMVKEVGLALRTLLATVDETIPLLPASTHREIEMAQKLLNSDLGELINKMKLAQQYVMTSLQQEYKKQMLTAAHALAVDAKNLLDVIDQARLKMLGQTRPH
# Proto-oncogene tyrosine-protein kinase Src (Homo sapiens), sequence (P12931 2-536 limits assumed): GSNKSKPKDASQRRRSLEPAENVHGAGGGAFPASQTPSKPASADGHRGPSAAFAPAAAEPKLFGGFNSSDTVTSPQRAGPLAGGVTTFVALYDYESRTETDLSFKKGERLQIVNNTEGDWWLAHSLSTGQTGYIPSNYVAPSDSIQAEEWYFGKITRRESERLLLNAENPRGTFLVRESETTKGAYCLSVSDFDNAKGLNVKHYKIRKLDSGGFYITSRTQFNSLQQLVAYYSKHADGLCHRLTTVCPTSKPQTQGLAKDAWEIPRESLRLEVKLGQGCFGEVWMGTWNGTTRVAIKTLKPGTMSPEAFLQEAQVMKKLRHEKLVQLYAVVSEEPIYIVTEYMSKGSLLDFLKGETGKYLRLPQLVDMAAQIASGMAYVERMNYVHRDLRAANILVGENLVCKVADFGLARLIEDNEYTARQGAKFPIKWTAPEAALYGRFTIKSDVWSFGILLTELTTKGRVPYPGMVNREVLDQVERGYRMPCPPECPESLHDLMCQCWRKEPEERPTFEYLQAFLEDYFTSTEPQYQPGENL
structure (smiles),measurement,setting,value
c1ccc(C[C@H](CCNCc2ccc3c(c2)OCO3)c2ccc3c(c2)OCO3)cc1 (racemic),IC50,[1],20 µM
same,inhibition,Nucleic Acid [2],inactive
same,inhibition,[3],Active
same,inhibition,[4],Active
same,inhibition,[5],Active
same,inhibition,Nucleic Acid [6],30%
same,inhibition (INH),Cytochrome P450 2C9,Active
same,Activity,[7],Dose-dependent effect
same,inhibition at 25 µM,CYP2C9 [8],80%
same,inhibition,Nucleic Acid [9],inactive
same,inhibition,[10],inactive
same,inhibition,[11],inactive
Cc1cc(C)cc(NC(=O)c2cnn(-c3ccc(C(C)C)cc3)c2C2CCNCC2)c1,inhibition,MDA-MB-231 [12],Active
same,half-life,[13],2.18 h
same,inhibition,Nucleic Acid [2],inactive
same,IC50,MDA-MB-231 [14],40 µM
same,IC50,MDA-MB-231 [15],30 µM
same,inhibition,[16],60%
same,inhibition,Nucleic Acid [6],< 10%
same,IC50,MDA-MB-231 [17],45 µM
same,IC50,MDA-MB-231 [18],6 µM
same,Activity,[7],Dose-dependent effect
same,inhibition at 25 µM,CYP2C9 [8],20%
same,Activity,TMB-231,Active
same,Activity,MDA-MB-231 [19],51%
same,Tmax,[20],1 h
same,Cmax,[21],4410 ng/mL
same,inhibition,[22],93%
same,AUC(0-inf),[23],47200 ng·h/mL
same,inhibition,Nucleic Acid [9],inactive
same,CL/F,[24],0.7 mL/min
same,IC50,HUVEC,3 µM
same,MTD,[25],150 mg/kg
same,Activity,MDA-MB-231 [26],21%
same,IC50,[27],25 µM
same,inhibition,[27],Dose-dependent effect
same,Activity,[28],20%
CN(C)c1ccc(CNCCC(Cc2ccccc2)c2ccc3c(c2)OCO3)cc1 (racemic),inhibition,MDA-MB-231 [12],Active
same,inhibition,Nucleic Acid [2],inactive
same,Activity,MDA-MB-231 [29],46%
same,inhibition,Nucleic Acid [6],30%
same,inhibition (INH),Cytochrome P450 2C9,Active
same,Ki,[7],20 µM
same,inhibition at 25 µM,CYP2C9 [8],80%
same,inhibition,Nucleic Acid [9],inactive
same,Activity,MDA-MB-231 [26],22%
same,inhibition,[27],Dose-dependent effect
Nc1ccc(S(=O)(=O)Nc2ccnn2-c2ccccc2)cc1 [SULFAPHENAZOLE],inhibition at 5 µM,CYP2C9 [30],69%
